Compound activity deposited in PubChem BioAssay by Johns Hopkins Ion Channel Center.
MrgX1 antagonist – antagonists of human MrgX1 receptor, primary screen, HEK293 cells, Fluo-4 calcium flux; BAM8-22 antagonism; active compounds read low; 310,000 tested, 1.3% active; AID 588676, 2011; Mas-related G-protein coupled receptor member X1 (Homo sapiens), Q96LB2; B-score at 10 µM;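 active means calcium-response B-score plate-corrected more than 3 library SD below zero, starting fluorescence within 5 deviations, no agonist response on first addition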;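 further: peak minus trough fluorescence over baseline after final BAM8-22 challenge near maximal dose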
Target sequence (Q96LB2 whole entry, looked up): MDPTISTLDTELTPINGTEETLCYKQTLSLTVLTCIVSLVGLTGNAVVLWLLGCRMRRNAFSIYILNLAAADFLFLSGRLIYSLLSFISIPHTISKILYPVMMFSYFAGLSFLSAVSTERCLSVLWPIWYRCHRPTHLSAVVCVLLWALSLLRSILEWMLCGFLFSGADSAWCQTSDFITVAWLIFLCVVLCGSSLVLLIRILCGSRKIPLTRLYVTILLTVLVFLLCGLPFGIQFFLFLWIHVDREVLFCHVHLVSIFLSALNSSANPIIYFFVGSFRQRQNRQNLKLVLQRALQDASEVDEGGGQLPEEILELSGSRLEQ
RGS4 pot – RGS4 potentiators or activators, primary screen, cell-based, HEK293 M3R inducible RGS4, calcium flux. carbachol calcium flux Fluo4; active compounds read low. B-score at 10 µM. 310,000 tested, 0.92% active;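 active means B-score of the integrated calcium signal more than 4 SD below the library mean, with starting fluorescence not abnormally high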;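 further: negative B-score means reduced calcium response which marks RGS4 activation or potentiation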
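Assay system: Inducible-RGS4 HEK293 cells carrying M3 receptor | Schedule: Compound preincubation 20 min at room temperature before agonist | Signal: Kinetic calcium fluorescence imaging with Fluo4-AM dye, 2 µM | Read-out basis: B score from integrated fluorescence ratio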
MrgX1 ag – agonists of human MrgX1 receptor, primary screen, HEK293 cells, Fluo-4 calcium flux | Fluo-4 calcium fluorescence, agonist mode; active compounds read high | 310,000 tested, 0.44% active | B-score at 10 µM | Mas-related G-protein coupled receptor member X1 (Homo sapiens), Q96LB2;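 active means calcium response B-score plate-corrected fluorescence ratio at least 3 library SD, with starting fluorescence B-score inside 5 SD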
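System – MrgX1-expressing HEK293 cells · Incubation – cells plated overnight, dye loaded 0.5 h 37 °C, 0.5 h room temperature · Technique – kinetic Fluo-4 NW fluorescence of intracellular calcium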
MrgX1 allo act – positive allosteric modulators of MrgX1, primary screen, HEK293 cells, Fluo-4 calcium flux; 310,000 tested, 0.63% active; FDSS; active compounds read high; AID 588675, 2011; B-score at 10 µM;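 active means plate-corrected calcium response at least 3 library SD above typical, normal starting fluorescence, not activating the receptor alone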;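 further: compound read alongside a low EC10 to EC30 dose of BAM8-22 agonist; peak minus trough fluorescence over baseline measured at the second addition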
RGS4 inh – RGS4 inhibitors, primary screen, cell-based, HEK293 M3R inducible RGS4, calcium flux; AID 463165, 2010; 310,000 tested, 0.45% active; Fluo-4 calcium flux; active compounds read high; triggered by carbachol at its EC20; Regulator of G-protein signaling 4 (Homo sapiens), P49798; B-score at 10 µM;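 active means B-score, a plate-corrected calcium signal, over three deviations above library mean, with baseline fluorescence within five deviations of library mean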;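 further: RGS4 expression induced by doxycycline in cells with stable M3 receptor; B-score is computed from the integrated fluorescence ratio over baseline after carbachol; higher B-score means a larger calcium signal and so more RGS4 inhibition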
Target sequence (P49798 whole entry, looked up): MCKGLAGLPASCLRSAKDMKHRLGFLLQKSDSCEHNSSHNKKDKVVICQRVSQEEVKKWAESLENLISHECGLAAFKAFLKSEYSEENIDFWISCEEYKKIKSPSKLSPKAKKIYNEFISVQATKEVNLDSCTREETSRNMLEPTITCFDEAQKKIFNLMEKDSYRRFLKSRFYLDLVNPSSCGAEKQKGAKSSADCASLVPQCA
RGS4 inh valid – enhanced carbachol calcium response, M3R/RGS4 cells, RGS4 inhibitor project, cell-based, validation screen, HEK293 M3R/RGS4, calcium flux. carbachol calcium Fluo-4 fluorescence; carbachol added at its EC20; 0 = buffer wells, 100 = carbachol control. 1,700 tested, 65% active. shares compounds with RGS4 inh. AID 492999, 2010. calcium response, % at 10 µM;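 active means duplicate-averaged calcium response above the buffer-only control mean plus 5 SD of those controls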;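 further: integrated fluorescence ratio F max minus min over baseline F0; higher response in RGS4-induced cells means RGS4 inhibition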
M3R Ca ctr – carbachol calcium response in non-induced M3R cells, confirmation, counter-screen for RGS4 inhibitor project, cell-based, HEK293 M3R | shares compounds with RGS4 inh | carbachol calcium Fluo-4; submaximal (EC20) carbachol stimulus; buffer wells 0%, carbachol control wells 100% | activity (percent), % at 10 µM | 1,900 tested, 20% active | AID 493000, 2010; call rule not given here;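 further: RGS4 induction absent so cells express M3R without RGS4; higher means more calcium signal and flags a non-specific hit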
RGS4 inh ctr2 – second counter-screen for RGS4 inhibitors: non-induced cells without carbachol; shares compounds with RGS4 inh; HEK293 M3R/RGS4 non-induced, Fluo-4 calcium, no carbachol; normalised: buffer wells 0%, carbachol wells 100%; calcium response (agonist-mode artifact), % at 10 µM; 1,900 tested, 22% active; AID 493001;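 active means duplicate-averaged calcium rise in uninduced cells above buffer wells' mean plus 5 SD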
MrgX1 ag confirm – MrgX1 receptor agonists, duplicate retest, confirmation, HEK293 cells, Fluo-4 calcium flux; 600 tested, 78% active; Fluo-4 calcium fluorescence, FDSS; activation, % at 10 µM; shares compounds with MrgX1 ag;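 active means calcium signal rise, corrected for plate position, at least 3 library SD high, with starting brightness within 5 such deviations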; further: reference of the scale not given here
MrgX1 PAM conf – MrgX1 positive allosteric modulators, duplicate retest, confirmation, HEK293 cells, Fluo-4 calcium flux; shares compounds with MrgX1 allo act; Fluo-4 calcium fluorescence, FDSS; activation (ratio percentage), % at 10 µM; 1,200 tested, 13% active; AID 602413, 2012;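 active means ratio at least 3 SD above the weak peptide control, stable starting fluorescence, no direct agonism earlier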;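 further: compound followed by low BAM8-22 agonist challenge near EC20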
MrgX1 antag conf – MrgX1 receptor antagonists, duplicate retest, confirmation, HEK293 cells, Fluo-4 calcium flux; remaining BAM8-22 calcium response % of control (active compounds read low), % at 10 µM; shares compounds with MrgX1 antagonist; BAM8-22 calcium flux; active compounds read low; AID 602420, 2012; 2,300 tested, 19% active;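 active means remaining agonist calcium response no higher than 100% minus 3 SD of agonist-only control wells, with starting fluorescence near control levels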;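 further: agonist BAM8-22 given at a near maximal EC90 to ECmax level; peak minus minimum fluorescence divided by baseline after agonist addition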
HEK293 Ca flux – nonspecific calcium signal in parental HEK293, confirmation, counter-screen for MrgX1 antagonist project, parental HEK293 cells, Fluo-4 calcium flux; shares compounds with MrgX1 antagonist; Fluo-4 calcium fluorescence, FDSS; fluorescence ratio F(max-min)/F0 at 10 µM; 4,000 tested, 2% active; AID 624111, 2012;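 active means duplicate-averaged calcium fluorescence ratio at least three times the standard deviation of buffer wells, a nonspecific response in parental cells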
HEK293 Ca counter – calcium response in parental HEK293 cells, primary screen, counter-screen for MrgX1 allosteric activator project, cell-based, Fluo-4 calcium flux, duplicate; shares compounds with MrgX1 antagonist; 4,000 tested, 0.4% active; Fluo-4 fluorescence ratio; active compounds read high; fluorescence ratio F(max-min)/F0 at 10 µM;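 active means calcium fluorescence ratio, averaged over duplicates, at least 3 SD of the buffer-well ratio, meaning a nonspecific response in receptor-free cells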;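 further: untransfected parental HEK293 lacking MrgX1 used as counterscreen for MrgX1 allosteric activators; fluorescence change taken during the second addition on a kinetic imager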
HEK293 Ca cntr2 – calcium response in parental HEK293 cells, primary screen, counter-screen for MrgX1 agonist project, cell-based, Fluo-4 calcium flux, duplicate, agonist mode; fluorescence ratio F(max-min)/F0 at 10 µM; AID 624115, 2012; 4,000 tested, 8.7% active; Fluo-4 calcium fluorescence (FDSS); active compounds read high; shares compounds with MrgX1 antagonist;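 active means calcium fluorescence ratio at least three times the spread of buffer wells, meaning a non-specific response in parental cells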
* marks the source's active call; other numbers are inactive results; i = inactive; · = no result given. Rows were chosen to be rich in hits. Some 3.5% of all compounds tested hit in one or more screens of this group.

SMILES	MrgX1 antagonist	RGS4 pot	MrgX1 ag	MrgX1 allo act	RGS4 inh	RGS4 inh valid	M3R Ca ctr	RGS4 inh ctr2	others
COc1ccc(/C=C/C(=O)c2ccc([N+](=O)[O-])o2)cc1OC	i	i	i	i	i	·	i	i
Cc1nc2sc(C(=O)c3ccccc3)c(N)c2c(C)c1C	i	i	i	i	i	·	·	·
O=C(CS(=O)(=O)Cc1ccccc1)Nc1nc2c(s1)CCCC2	i	i	i	i	i	·	·	·
COc1ccc(C2C3=C(CCCC3=O)NC3=C2C(=O)c2ccccc23)cc1 (centres undefined)	i	i	i	i	10.6*	i	i	i
CCOC(=O)[C@@H]1[C@H]2COc3ccccc3[C@H]2N2C(=O)N(c3ccc(C(F)(F)F)cc3)C(=O)[C@]12C	i	i	i	i	i	i	i	i
CC(=O)c1c(C)[nH]c(C(=O)COC(=O)c2cc(S(=O)(=O)N(C)c3ccccc3)ccc2Cl)c1C	i	i	i	i	i	·	·	·
N#Cc1c(NC(=O)C2CC=CCC2C(=O)O)sc2c1CCCCCC2 (centres undefined)	i	i	i	i	5.03*	19.5%*	i	i
CC(=O)N1c2ccc(S(=O)(=O)N3CCCCC3)cc2CC1C(=O)Nc1ccc(C)cc1 (centres undefined)	i	i	i	i	i	·	·	·
Cc1cc2cc(C(c3nnnn3Cc3ccco3)N3CCc4ccccc4C3)c(=O)[nH]c2cc1C (centres undefined)	i	i	i	i	i	i	i	39.0%*
NNC(=O)CNC(c1ccccc1)c1cc(Br)ccc1NC(=O)c1ccccc1Br (centres undefined)	i	i	i	i	i	·	·	·
NS(=O)(=O)c1ccc(N/N=C/c2ccncc2)cc1	i	i	i	i	i	·	·	·
CCN(CC)c1ccc(Nc2cc3n(c(=O)n2)CCc2cc(OC)c(OC)cc2-3)cc1	-11.1*	i	i	i	i	·	49.5%*	i	MrgX1 antag conf=i;HEK293 Ca flux=i;HEK293 Ca counter=i;HEK293 Ca cntr2=i
CCCNC(=O)c1nnsc1S(=O)c1ccc(Cl)cc1 (centres undefined)	·	i	·	·	7.2*	12.0%*	i	22.5%*
C/C(N)=C(/C#N)C(=O)COC(=O)c1cc2c(s1)CCCC2	i	i	i	i	i	·	·	·
OCC1OC(n2cnc3c(NC4CCCCC4)ncnc32)C(O)C1O (centres undefined)	i	i	i	i	i	·	47.5%*	i
COc1ccc(C(=O)CCS(=O)(=O)c2ccc(F)cc2)cc1OC	i	i	31.2*	i	35.5*	168.0%*	28.5%*	15.0%*	MrgX1 ag confirm=140.9%*;HEK293 Ca flux=i;HEK293 Ca counter=i;HEK293 Ca cntr2=i
COc1ccc(S(=O)(=O)/N=C2/NC(=O)/C(=C\c3ccco3)S2)cc1	i	i	i	i	i	·	·	·
O=c1cc(-c2ccc(Cl)cc2)nc(N2CCN(c3ccccc3)CC2)[nH]1	i	i	i	i	9.74*	i	32.0%*	i
O=C(COc1ccccc1CNCc1ccccc1)Nc1ccccc1	i	i	i	i	i	·	·	·
CC(=O)c1c(COC(=O)c2ccc(F)cc2)nc2ccccc2[n+]1[O-]	i	i	i	i	i	·	·	·
O=C1C(Cl)=C(NS(=O)(=O)c2ccc([N+](=O)[O-])cc2)C(=O)c2ccccc21	i	i	i	21.2*	8.48*	42.5%*	i	i	MrgX1 PAM conf=14.3%*;HEK293 Ca flux=i;HEK293 Ca counter=i;HEK293 Ca cntr2=i
COc1ccc(Cl)cc1S(=O)(=O)N1CCCC(C(=O)N2CCOCC2)C1 (centres undefined)	i	i	i	i	i	i	i	i
CSc1ccc(/C=C/C(=O)c2c(O)cc(C)oc2=O)cc1	i	i	i	i	6.1*	24.5%*	i	7.5%*
COc1ccc(OC)c(-c2nc3ccccc3nc2-c2ccccc2)c1	i	i	i	i	i	i	i	i
COc1ccc(-c2csc(NC3OC(=O)c4c3ccc(OC)c4OC)n2)cc1OC (centres undefined)	i	i	i	i	11.5*	44.0%*	i	i
O=C(COc1ccc([N+](=O)[O-])cc1)NCCC1=CCCCC1	i	i	i	i	5.01*	i	i	i
